From ChEMBL document CHEMBL1152191, “Identification and optimization of N3,N6-diaryl-1H-pyrazolo[3,4-d]pyrimidine-3,6-diamines as a novel class of ACK1 inhibitors” (Bioorg Med Chem Lett, 2008)

How the values were obtained:
[1] = target: T1, Activated CDC42 kinase 1 (Homo sapiens, UniProt Q07912); test: Inhibition of histidine-tagged ACK1 (amino acids 117 to 489) expressed in SF9 cells
[2] = Mean residence time in Sprague-Dawley rat at 0.5 mg/kg, iv; format: ADME, organism-based; design: dose 0.5 mg/kg, route intravenous; conditions: in vivo
Procedure, shortened: (§1)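 Male Sprague–Dawley rats received 0.5 mg/kg as an iv dose, with n = 3 animals per study. CL, Vss, MRT and AUC were derived from the plasma concentration profile.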

[3] = Clearance in Sprague-Dawley rat at 0.5 mg/kg, iv; format: ADME, organism-based; design: dose 0.5 mg/kg, route intravenous; conditions: in vivo; procedure, shortened: as §1
[4] = target: T1, Activated CDC42 kinase 1; test: Inhibition of flag-tagged ACK1 autophosphorylation expressed in human 293 cells; format: cell-based, HEK293
Procedure, shortened: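 293 cells stably expressing Flag-ACK1 are detached with PBS/EDTA, washed, and pre-incubated in suspension with DMSO or compound. They are then re-plated for 2 h in medium with 10% FCS, with directly lysed cells as control. Autophosphorylation is read by anti-pTyr western blot after Flag IP, and IC50 determined.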

[5] = Volume of distribution at steady state in Sprague-Dawley rat at 0.5 mg/kg, iv; format: ADME, organism-based; design: dose 0.5 mg/kg, route intravenous; conditions: in vivo, read-out: Vdss; procedure, shortened: as §1
[6] = AUC in Sprague-Dawley rat at 0.5 mg/kg, iv; format: ADME, organism-based; design: dose 0.5 mg/kg, route intravenous; conditions: plasma; procedure, shortened: as §1
[7] = target: Tyrosine-protein kinase BTK (Homo sapiens, UniProt Q06187); test: Inhibition of BTK
[8] = target: Vascular endothelial growth factor receptor 2 (Homo sapiens, UniProt P35968); test: Inhibition of KDR
[9] = target: Angiopoietin-1 receptor (Homo sapiens, UniProt Q02763); test: Inhibition of Tie2
[10] = target: Tyrosine-protein kinase Lck (Homo sapiens, UniProt P06239); test: Inhibition of LCK
[11] = target: T2, Tyrosine-protein kinase JAK3 (Homo sapiens, UniProt P52333); test: Inhibition of Jak3
T2 sequence (P52333 whole entry): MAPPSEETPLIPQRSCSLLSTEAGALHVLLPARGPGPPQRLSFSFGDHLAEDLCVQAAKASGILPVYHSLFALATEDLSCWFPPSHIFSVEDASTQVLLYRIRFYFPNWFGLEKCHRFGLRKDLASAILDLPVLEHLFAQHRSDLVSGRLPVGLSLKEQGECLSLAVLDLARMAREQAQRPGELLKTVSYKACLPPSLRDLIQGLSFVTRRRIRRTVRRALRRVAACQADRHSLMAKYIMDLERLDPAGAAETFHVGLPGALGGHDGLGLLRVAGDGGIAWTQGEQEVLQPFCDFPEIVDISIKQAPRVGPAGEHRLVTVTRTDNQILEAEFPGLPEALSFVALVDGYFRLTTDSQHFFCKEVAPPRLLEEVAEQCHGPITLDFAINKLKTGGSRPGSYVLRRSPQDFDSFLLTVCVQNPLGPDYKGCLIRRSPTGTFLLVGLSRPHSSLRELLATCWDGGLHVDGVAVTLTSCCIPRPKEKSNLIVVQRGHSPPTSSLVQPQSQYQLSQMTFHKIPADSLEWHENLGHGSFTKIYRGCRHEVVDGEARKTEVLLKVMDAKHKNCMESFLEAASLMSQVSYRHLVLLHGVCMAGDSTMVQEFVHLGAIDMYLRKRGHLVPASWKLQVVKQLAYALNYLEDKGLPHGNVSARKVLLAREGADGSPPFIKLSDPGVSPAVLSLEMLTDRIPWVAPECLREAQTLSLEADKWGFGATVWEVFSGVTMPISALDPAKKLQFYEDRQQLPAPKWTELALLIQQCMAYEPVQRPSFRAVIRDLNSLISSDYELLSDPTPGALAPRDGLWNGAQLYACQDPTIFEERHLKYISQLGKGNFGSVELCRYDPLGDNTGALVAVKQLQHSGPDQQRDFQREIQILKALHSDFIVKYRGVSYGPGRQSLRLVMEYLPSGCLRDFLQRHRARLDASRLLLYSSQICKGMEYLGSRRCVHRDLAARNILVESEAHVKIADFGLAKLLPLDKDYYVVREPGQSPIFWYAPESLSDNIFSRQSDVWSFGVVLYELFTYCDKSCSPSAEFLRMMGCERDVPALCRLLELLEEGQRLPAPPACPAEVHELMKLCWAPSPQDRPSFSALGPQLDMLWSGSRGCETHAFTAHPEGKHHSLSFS

[12] = AUC in Sprague-Dawley rat at 0.4 mg/kg, iv; format: ADME, organism-based; design: dose 0.4 mg/kg, route intravenous; conditions: plasma
Procedure, shortened: (§2)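 Male Sprague–Dawley rats were dosed intravenously; clearance and AUC were taken from the plasma profile.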

[13] = Clearance in Sprague-Dawley rat at 0.4 mg/kg, iv; format: ADME, organism-based; design: dose 0.4 mg/kg, route intravenous; conditions: in vivo; procedure, shortened: as §2
[14] = Oral bioavailability in Sprague-Dawley rat at 4 mg/kg; format: ADME, organism-based; conditions: in vivo

Vascular endothelial growth factor receptor 2, sequence (P35968 whole entry): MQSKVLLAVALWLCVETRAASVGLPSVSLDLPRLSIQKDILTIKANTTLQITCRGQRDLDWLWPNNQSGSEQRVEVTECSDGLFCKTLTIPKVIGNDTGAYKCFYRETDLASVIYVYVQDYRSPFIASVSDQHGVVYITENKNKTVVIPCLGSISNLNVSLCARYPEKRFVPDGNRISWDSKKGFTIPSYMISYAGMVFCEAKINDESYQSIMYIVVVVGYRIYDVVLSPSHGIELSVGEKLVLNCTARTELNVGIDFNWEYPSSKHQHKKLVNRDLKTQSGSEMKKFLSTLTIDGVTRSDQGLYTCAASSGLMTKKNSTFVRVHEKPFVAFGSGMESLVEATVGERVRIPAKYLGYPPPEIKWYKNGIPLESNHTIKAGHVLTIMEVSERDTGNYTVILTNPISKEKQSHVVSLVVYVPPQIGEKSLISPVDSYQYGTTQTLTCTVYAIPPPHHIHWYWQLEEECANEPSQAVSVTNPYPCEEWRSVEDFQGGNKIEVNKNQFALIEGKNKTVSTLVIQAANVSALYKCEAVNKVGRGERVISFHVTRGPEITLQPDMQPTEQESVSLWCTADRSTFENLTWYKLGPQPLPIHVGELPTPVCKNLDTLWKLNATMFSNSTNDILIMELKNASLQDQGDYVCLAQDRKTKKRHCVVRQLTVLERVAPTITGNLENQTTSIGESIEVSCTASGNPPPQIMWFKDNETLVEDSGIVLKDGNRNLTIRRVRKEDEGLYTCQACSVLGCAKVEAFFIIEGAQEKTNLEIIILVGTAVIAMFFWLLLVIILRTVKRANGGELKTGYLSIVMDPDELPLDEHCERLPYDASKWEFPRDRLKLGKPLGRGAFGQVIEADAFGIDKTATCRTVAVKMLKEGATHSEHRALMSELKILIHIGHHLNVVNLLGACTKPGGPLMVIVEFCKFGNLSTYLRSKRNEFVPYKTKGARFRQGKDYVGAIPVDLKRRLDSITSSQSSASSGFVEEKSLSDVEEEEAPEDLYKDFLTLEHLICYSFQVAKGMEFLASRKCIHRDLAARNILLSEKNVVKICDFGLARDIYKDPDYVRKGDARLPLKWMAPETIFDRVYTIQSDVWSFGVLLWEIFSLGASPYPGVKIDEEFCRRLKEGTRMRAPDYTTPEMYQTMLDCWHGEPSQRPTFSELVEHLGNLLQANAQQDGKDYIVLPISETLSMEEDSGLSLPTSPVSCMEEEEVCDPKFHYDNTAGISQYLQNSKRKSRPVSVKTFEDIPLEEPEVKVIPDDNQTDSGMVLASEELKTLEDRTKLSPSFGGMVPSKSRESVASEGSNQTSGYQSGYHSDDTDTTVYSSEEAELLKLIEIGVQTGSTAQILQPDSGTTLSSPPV
Tyrosine-protein kinase Lck, sequence (P06239 whole entry): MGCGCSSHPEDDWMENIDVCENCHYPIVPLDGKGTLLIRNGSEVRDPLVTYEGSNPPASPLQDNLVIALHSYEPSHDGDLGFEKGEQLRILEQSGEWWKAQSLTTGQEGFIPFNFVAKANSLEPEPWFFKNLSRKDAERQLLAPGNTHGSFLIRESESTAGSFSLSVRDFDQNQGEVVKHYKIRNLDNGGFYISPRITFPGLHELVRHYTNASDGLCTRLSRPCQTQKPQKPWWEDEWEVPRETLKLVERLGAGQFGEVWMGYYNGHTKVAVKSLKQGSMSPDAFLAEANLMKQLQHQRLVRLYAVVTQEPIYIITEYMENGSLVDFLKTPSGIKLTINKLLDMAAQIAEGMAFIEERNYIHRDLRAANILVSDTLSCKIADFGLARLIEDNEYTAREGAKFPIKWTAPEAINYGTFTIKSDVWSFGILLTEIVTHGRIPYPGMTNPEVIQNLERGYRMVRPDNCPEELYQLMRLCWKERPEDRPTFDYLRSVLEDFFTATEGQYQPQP
Angiopoietin-1 receptor, sequence (Q02763 whole entry): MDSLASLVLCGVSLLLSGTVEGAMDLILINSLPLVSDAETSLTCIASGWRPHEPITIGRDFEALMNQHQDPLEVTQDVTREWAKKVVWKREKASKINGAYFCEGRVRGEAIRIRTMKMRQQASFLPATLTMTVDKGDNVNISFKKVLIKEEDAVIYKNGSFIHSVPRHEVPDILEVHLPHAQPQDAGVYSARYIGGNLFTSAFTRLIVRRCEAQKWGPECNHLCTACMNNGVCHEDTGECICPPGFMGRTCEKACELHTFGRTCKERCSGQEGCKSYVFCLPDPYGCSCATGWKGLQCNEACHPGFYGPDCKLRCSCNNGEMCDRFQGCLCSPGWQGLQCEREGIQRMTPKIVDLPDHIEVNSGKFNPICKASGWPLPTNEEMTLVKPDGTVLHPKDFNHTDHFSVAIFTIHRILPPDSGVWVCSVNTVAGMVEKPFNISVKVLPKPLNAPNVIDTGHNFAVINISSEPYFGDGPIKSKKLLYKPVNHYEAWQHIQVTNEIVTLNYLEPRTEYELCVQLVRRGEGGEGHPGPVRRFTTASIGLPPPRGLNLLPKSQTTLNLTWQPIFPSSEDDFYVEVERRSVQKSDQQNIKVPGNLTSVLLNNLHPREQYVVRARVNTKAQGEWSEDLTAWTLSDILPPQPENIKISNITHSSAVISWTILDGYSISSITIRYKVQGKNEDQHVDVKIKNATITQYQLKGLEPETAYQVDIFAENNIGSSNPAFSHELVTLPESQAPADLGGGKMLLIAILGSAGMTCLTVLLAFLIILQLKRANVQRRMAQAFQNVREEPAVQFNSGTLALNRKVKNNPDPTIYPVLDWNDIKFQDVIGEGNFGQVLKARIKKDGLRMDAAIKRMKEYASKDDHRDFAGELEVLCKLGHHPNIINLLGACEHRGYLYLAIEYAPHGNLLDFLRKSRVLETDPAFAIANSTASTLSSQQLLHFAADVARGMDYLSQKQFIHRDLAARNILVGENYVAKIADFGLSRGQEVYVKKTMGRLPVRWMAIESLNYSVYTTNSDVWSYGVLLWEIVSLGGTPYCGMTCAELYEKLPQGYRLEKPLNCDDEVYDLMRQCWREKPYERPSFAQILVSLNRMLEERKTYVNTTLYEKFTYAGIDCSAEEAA
Tyrosine-protein kinase BTK, sequence (Q06187 whole entry): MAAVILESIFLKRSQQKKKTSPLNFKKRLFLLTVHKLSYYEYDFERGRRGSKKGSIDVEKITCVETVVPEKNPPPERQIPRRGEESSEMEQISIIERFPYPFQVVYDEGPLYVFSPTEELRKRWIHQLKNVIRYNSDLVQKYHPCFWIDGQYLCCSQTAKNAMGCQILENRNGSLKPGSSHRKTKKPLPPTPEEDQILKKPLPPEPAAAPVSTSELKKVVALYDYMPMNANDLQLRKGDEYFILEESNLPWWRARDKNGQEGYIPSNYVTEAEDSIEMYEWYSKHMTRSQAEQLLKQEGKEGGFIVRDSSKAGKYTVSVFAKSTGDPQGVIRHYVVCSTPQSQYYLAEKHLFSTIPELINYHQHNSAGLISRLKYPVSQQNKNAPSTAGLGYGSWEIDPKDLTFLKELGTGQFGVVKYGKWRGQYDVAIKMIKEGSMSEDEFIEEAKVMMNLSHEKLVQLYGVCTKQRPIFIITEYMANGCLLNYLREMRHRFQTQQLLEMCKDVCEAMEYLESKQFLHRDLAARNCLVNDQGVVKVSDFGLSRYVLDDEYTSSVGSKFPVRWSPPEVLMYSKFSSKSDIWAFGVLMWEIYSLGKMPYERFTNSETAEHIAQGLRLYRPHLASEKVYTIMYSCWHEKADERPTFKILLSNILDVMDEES
T1 sequence (Q07912 whole entry, the tested form may be a part): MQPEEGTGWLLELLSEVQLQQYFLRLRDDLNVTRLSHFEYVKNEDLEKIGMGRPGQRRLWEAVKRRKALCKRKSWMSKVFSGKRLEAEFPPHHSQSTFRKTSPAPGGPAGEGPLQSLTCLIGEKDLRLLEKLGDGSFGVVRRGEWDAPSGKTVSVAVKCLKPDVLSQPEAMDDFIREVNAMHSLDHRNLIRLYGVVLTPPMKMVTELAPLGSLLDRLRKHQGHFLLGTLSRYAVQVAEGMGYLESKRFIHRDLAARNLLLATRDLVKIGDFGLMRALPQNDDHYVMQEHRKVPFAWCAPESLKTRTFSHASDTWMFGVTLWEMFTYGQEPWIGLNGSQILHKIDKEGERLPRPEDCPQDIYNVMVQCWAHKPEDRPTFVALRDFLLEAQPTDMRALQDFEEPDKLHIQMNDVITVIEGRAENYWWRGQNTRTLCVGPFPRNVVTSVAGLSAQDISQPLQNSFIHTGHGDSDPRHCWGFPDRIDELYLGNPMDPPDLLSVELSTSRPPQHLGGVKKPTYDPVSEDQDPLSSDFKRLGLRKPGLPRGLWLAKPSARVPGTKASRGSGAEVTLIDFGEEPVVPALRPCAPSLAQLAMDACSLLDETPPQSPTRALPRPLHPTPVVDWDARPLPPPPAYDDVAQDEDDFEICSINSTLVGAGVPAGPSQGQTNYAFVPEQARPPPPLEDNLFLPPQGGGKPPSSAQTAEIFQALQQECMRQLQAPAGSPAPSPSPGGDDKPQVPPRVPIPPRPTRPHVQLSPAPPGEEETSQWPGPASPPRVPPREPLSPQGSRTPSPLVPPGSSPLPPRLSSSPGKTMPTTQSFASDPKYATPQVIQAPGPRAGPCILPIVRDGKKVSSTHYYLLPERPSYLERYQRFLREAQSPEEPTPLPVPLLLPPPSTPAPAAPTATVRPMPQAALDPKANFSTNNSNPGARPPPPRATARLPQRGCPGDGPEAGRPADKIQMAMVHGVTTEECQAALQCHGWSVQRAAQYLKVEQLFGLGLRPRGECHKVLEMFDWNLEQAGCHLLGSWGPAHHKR

SMILES	Ki [1] [nM]	IC50 [4] [nM]	also measured
COC(C)(C)CCn1nc(Nc2c(C)cccc2C)c2cnc(Nc3ccc(OCCCN4CCCCC4)c(F)c3)nc21	3	60	MRT [2]: 2 h; clearance [3]: 58.3 mL/min/kg; Vd [5]: 7.5 L/kg; AUC [6]: 148 ng·h/mL
COC(C)(C)CCn1nc(Nc2c(C)cccc2C)c2cnc(Nc3ccc(OCCN4CCCC4)cc3)nc21	3	20	Ki [7]: 0.25 nM; Ki [8]: 1590 nM; Ki [9]: 1160 nM; Ki [10]: 0.04 nM; Ki [11]: 170 nM
CCOc1ccccc1Oc1nc(Nc2ccc(N3CCNCC3)cc2)ncc1C(=O)Nc1c(C)cccc1C	20	100	AUC [12]: 76 ng·h/mL; Ki [7]: 78 nM; clearance [13]: 63.3 mL/min/kg; Ki [8]: > 25000 nM; Ki [9]: > 8300 nM; Ki [10]: 13 nM; Ki [11]: 74 nM
COC(C)(C)CCn1nc(Nc2c(C)cc(C)cc2C)c2cnc(Nc3ccc(N4CCN(C)CC4)cc3)nc21	12	50	
Cc1cccc(C)c1Nc1nn(CCCN2CCCC2)c2nc(Nc3ccccc3)ncc12	100	300	
OC[C@H](O)CCn1nc(Nc2c(Cl)cccc2Cl)c2cnc(Nc3ccccc3)nc21	10	20	bioavailability [14]: 30%
Cc1cccc(C)c1Nc1nn(CC[C@@H](O)CO)c2nc(Nc3ccccc3)ncc12	30	60	
CN1CCN(CCn2nc(Nc3c(Cl)cccc3Cl)c3cnc(Nc4ccccc4)nc32)CC1	10	30	
ON1CCN(CCn2nc(Nc3c(Cl)cccc3Cl)c3cnc(Nc4ccccc4)nc32)CC1	50	30	
Cc1cccc(C)c1Nc1nn(CC[C@@H](O)CN(C)C)c2nc(Nc3ccccc3)ncc12	80	190	
COC(C)(C)CCn1nc(Nc2c(C)cccc2C)c2cnc(Nc3ccc(N4CCNCC4)cc3)nc21			MRT [2]: 3.5 h; clearance [3]: 95 mL/min/kg; Vd [5]: 20.3 L/kg; AUC [6]: 104 ng·h/mL
COC(C)(C)CCn1nc(Nc2ccccc2)c2cnc(Nc3ccccc3)nc21	> 4000		
COC(C)(C)CCn1nc(Nc2c(C)cc(C)cc2C)c2cnc(Nc3ccccc3)nc21	> 2500		
CN(C)CCCn1nc(Nc2c(Cl)cccc2Cl)c2cnc(Nc3ccccc3)nc21	5	20	
CCN(CC)CCCn1nc(Nc2c(C)cccc2C)c2cnc(Nc3ccccc3)nc21	40	140	
CN(C)CCn1nc(Nc2c(Cl)cccc2Cl)c2cnc(Nc3ccccc3)nc21	5	140	

SMILES	Ki [1] [nM]	IC50 [4] [nM]	also measured
COC(C)(C)CCn1nc(Nc2c(C)cccc2C)c2cnc(Nc3ccccc3)nc21	3	20	
COC(C)(C)CCn1nc(Nc2c(Cl)cccc2Cl)c2cnc(Nc3ccccc3)nc21	7	40	
COC(C)(C)CCn1nc(Nc2c(Cl)cccc2Cl)c2cnc(Nc3ccc(N4CCNCC4)cc3)nc21	12	10	MRT [2]: 3.6 h; clearance [3]: 70 mL/min/kg; Vd [5]: 15.4 L/kg; AUC [6]: 117 ng·h/mL
COC(C)(C)CCn1nc(Nc2c(C)cccc2C)c2cnc(Nc3ccc(N4CCN(C)CC4)cc3)nc21	2	20	
CN(C)[C@@H]1CCN(CCn2nc(Nc3c(Cl)cccc3Cl)c3cnc(Nc4ccccc4)nc32)C1	10	20	
CN(C)C(=O)Cn1nc(Nc2c(Cl)cccc2Cl)c2cnc(Nc3ccccc3)nc21	30	90	
COC(C)(C)CCn1nc(Nc2c(C)cccc2C)c2cnc(Nc3ccc(OCCN4CCCC4)c(F)c3)nc21	3	20	Ki [7]: 125 nM; Ki [8]: > 12500 nM; Ki [9]: > 2500 nM; Ki [10]: 11 nM; Ki [11]: > 12500 nM
COC(C)(C)CCn1nc(Nc2c(Cl)cccc2Cl)c2cnc(Nc3ccc(OCCN4CCCC4)c(F)c3)nc21	2	30	MRT [2]: 2.7 h; clearance [3]: 48.3 mL/min/kg; Vd [5]: 7.7 L/kg; AUC [6]: 174 ng·h/mL
COC(C)(C)CCn1nc(Nc2c(C)cc(F)cc2C)c2cnc(Nc3ccc(N4CCN(C)CC4)cc3)nc21	10	20	
COC(C)(C)CCn1nc(Nc2ccccc2)c2cnc(Nc3ccc(N4CCN(C)CC4)cc3)nc21	400	2100	
Cc1cccc(C)c1Nc1nn(CCN2CCOCC2)c2nc(Nc3ccccc3)ncc12	50	70	
O=C(Cn1nc(Nc2c(Cl)cccc2Cl)c2cnc(Nc3ccccc3)nc21)N1CCOCC1	70	140	
OC[C@H]1CCCN1CCn1nc(Nc2c(Cl)cccc2Cl)c2cnc(Nc3ccccc3)nc21	30	50	
COC(C)(C)CCn1nc(Nc2c(C)cc(F)cc2C)c2cnc(Nc3ccccc3)nc21	26	5500	
Cc1cccc(C)c1Nc1nn(CCCN(C)C)c2nc(Nc3ccccc3)ncc12	30	40	
